# Reference: PubChem BioAssay
# Activity calls are given as the source filed them.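 Rule for the calls, unless noted: active = fluorescence slope higher than the sample average by over 3 SD (cut at about -0.22 in these data, passing the limit was not always enough); inactive = the rest.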
# Tests used:
# [1] = inhibitors of TNFa-induced NFkB p65 translocation, primary screen, imaging, HUVEC, MLSMR starter and 10KST1 sets (AID 438;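 active = inhibition above 20% together with a positive visual image hit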;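 note: compound added about 3h40 before a 20 min TNFalpha stimulation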;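 for inhibition: signal is the nuclear over cytoplasmic p65 intensity ratio per well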); conditions: HUVEC TNFa-induced p65 nuclear translocation; cell count: measured here: nuclei count (cytotoxicity indicator), at 2.08 µM; inhibition: at 2 µM, stronger effect = higher value, 0% TNFa-plus-vehicle, 100% no-TNFa wells
# [2] = inhibitors of mutant huntingtin aggregation, primary screen, imaging, exon1htt(103Q)mCFP cells, high-content imaging (AID 483;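 active = visual image review flags a hit and inhibition of aggregation exceeds 20%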;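 note: compound exposure lasted 3 days before fixation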;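 for nuclei count: percent of the per-plate median nuclei count of sample wells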); conditions: exon1htt(103Q)mCFP cell line, aggregate imaging, at 2 µM; inhibition of aggregation: stronger effect = higher value; nuclei count: measured here: cell count, toxicity
# [3] = inhibitors of E-selectin induction by TNFa, primary screen, imaging, HUVEC, immunofluorescence, MLSMR starter and 10KST1 sets (AID 487;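 active = visually confirmed hit in the image check and inhibition above 20%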;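 for inhibition: signal is fraction of cell area covered by stained E-selectin grains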;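 for nuclei count: 100% = median nuclei count of all wells on the same plate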); conditions: HUVEC TNFalpha-induced E-selectin immunofluorescence imaging, at 2 µM; inhibition: stronger effect = higher value; nuclei count: measured here: cell number, toxicity
# [4] = biological target: Voltage-gated potassium channel subunit beta-2 (Rattus norvegicus) (UniProt P62483); assay: KvBeta enzyme negative modulators, primary screen, biochemical, NADPH fluorescence (AID 622); conditions: recombinant KvBeta, 4-cyanobenzaldehyde reduction, at 10 µM, stronger effect = higher value;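 note: slope of raw intensity against log time taken from 70 to 1610 s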
# [5] = biological target: Voltage-gated potassium channel subunit beta-2 (Rattus norvegicus) (UniProt P62483); assay: KvBeta positive modulators, primary screen, biochemical, NADPH fluorescence (AID 623;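 active = NADPH fluorescence slope more negative than the mean of all samples by about 3 SD, 99.7% confidence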;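 note: fluorescence intensity change per second fitted from 20 to 320 s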); conditions: Recombinant KvBeta, NADPH fluorescence decrease slope, 10 min; at 10 µM; stronger effect = lower value
# [6] = biological target: Muscarinic acetylcholine receptor M4 (Homo sapiens) (UniProt P08173); assay: compounds altering M4/GIRK thallium flux, either direction, primary screen, M4 allosteric agonist project, cell-based, HEK293 M4/GIRK, BTC-AM (AID 625;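 active = fluorescence slope after compound addition differing from the mean of all tested samples at 99.7% confidence, mostly higher but some lower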;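 note: thallium influx through GIRK channels coupled to M4 in HEK293 cells with BTC-AM dye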); conditions: at 10 µM, actives lie on both sides
# Outline: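 assay system = HEK293 cells with M4 receptor and GIRK channels | medium = pH 7.3 thallium assay buffer | doses = 10 µM final, single point | timing = cells overnight at 37 °C, BTC-AM loading 1 h, reads 2 min total | signal = BTC-AM fluorescence, 1 Hz kinetic reads | read-out = post-addition slope, 15–24 s, of baseline-normalized fluorescence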
# [7] = inhibitors of Sendai virus-induced IRF3 signaling, primary screen, TLR/RLR signaling modifier project, cell-based, Sendai virus stimulus, luciferase, 10K MLSCN set (AID 602276;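 active = inhibition at or above 50% at 10 µM; inactive = inhibition below 50%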;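 note: firefly luciferase from ISG56 promoter only with Renilla not read in this screen; 0% = Sendai virus plus DMSO and 100% = medium plus DMSO without virus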); conditions: HEK293 RL24 IRF3 luciferase reporter, at 10 µM, stronger effect = higher value
# [8] = inhibitors of poly I:C-induced TLR3 signaling, primary screen, cell-based, poly I:C stimulus, luciferase, 10K MLSCN set (AID 602277;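 active = inhibition of the reporter signal at or above 50%; inactive = inhibition below 50%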); conditions: HEK293-TLR3 RL24 IRF3 luciferase reporter, at 10 µM, stronger effect = higher value
# Chain of Muscarinic acetylcholine receptor M4 (Homo sapiens) (P08173 whole entry, looked up): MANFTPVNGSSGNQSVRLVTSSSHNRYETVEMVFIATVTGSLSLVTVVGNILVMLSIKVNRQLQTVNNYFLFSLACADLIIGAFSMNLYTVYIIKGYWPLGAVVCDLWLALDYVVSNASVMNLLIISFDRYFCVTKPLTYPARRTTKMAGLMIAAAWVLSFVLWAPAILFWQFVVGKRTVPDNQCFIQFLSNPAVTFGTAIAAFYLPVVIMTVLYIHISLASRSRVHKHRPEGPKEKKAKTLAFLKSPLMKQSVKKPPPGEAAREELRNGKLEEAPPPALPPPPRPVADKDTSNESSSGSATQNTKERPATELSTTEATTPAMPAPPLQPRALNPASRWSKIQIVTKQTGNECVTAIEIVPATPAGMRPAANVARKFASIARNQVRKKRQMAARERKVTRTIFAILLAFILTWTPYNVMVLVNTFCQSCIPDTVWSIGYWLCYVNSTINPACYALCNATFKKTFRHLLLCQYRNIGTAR
# Chain of Voltage-gated potassium channel subunit beta-2 (Rattus norvegicus) (P62483 whole entry, looked up): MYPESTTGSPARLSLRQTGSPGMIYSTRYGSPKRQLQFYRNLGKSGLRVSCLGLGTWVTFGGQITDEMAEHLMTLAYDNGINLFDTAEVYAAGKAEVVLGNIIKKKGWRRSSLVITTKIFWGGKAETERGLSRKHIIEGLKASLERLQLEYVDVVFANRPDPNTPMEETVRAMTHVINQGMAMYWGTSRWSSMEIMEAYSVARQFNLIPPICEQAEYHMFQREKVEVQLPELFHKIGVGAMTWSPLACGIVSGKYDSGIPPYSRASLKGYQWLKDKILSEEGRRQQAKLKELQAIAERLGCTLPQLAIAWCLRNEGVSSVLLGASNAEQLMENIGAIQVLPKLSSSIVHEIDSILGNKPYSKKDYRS
SMILES,cell count [1],inhibition [1],inhibition of aggregation [2],nuclei count [2],inhibition [3],nuclei count [3],fluorescence slope [4],NADPH fluorescence slope [5],fluorescence slope [6],inhibition [7],inhibition [8]
N#CCSCC(=O)Nc1ccc(F)cc1,511,4.1% (inactive),-5.3% (inactive),108%,10.5% (inactive),99.2%,-0.462 (inactive),-5.6e-05 (inactive),0.00474 (inactive),13.5% (inactive),26.3% (inactive)
C=CCSc1nc2c(c(=O)[nH]c(=O)n2C)n1C(C)C,309,-11.3% (inactive),-2.8% (inactive),110%,33% (inactive),97.6%,-0.579 (inactive),8.7e-06 (inactive),0.00565 (inactive),2.75% (inactive),14.4% (inactive)
CCOC(=O)CSC1=Nc2ccccc2C2=NC(CC(=O)NCc3ccc(OC)cc3)C(=O)N12 (stereo not drawn),463,-13.6% (inactive),-2.2% (inactive),64.2%,-23.1% (inactive),91.7%,-0.476 (inactive),-8e-06 (inactive),0.00508 (inactive),10.6% (inactive),20.5% (inactive)
CN(CCC#N)C(=O)COC(=O)c1ccc(Cl)c(S(N)(=O)=O)c1,426,-2.2% (inactive),17.6% (inactive),58.5%,-96.3% (inactive),102%,-0.539 (inactive),-5.1e-05 (inactive),0.00521 (inactive),16.3% (inactive),25.4% (inactive)
Cn1c(CN2CCOCC2)nc2cc(NC(=O)c3ccccc3Cl)ccc21,463,7.9% (inactive),-4.3% (inactive),102%,-19.9% (inactive),113%,-0.588 (inactive),-2.3e-05 (inactive),0.00633 (inactive),8.55% (inactive),2.36% (inactive)
COc1cc2nc(C3CCC3)n(NC(=O)C3CCCC(OC)C3)c(=O)c2cc1OC (stereo not drawn),609,-8.8% (inactive),-18% (inactive),106%,-30.3% (inactive),107%,-0.266 (inactive),-1.2e-05 (inactive),0.00583 (inactive),15.8% (inactive),9.02% (inactive)
COC(=O)c1cc(Oc2ccc(C(=O)OC)cc2N)cc(C(=O)OC)c1,278,-12.5% (inactive),1% (inactive),106%,-19% (inactive),108%,-0.467 (inactive),-0.000384 (inactive),0.00407 (inactive),-3.38% (inactive),8.08% (inactive)
CCOC(=O)c1cc2oc(C)cc2n1CC(=O)OC1CCCCC1,353,5.3% (inactive),-10.9% (inactive),110%,-13.6% (inactive),102%,-0.584 (inactive),-2.1e-06 (inactive),0.00678 (inactive),1.83% (inactive),16.4% (inactive)
COc1ccc(-c2nn(-c3ccccc3)cc2/C=N/n2cnnc2)cc1OC,737,0.7% (inactive),-17.1% (inactive),100%,-74.5% (inactive),108%,-0.464 (inactive),-6.1e-05 (inactive),0.00596 (inactive),1.15% (inactive),1.32% (inactive)
CCCCCn1c(=O)[nH]c2cc(C(=O)NCCCN3CCCCC3)ccc2c1=O,255,-2.1% (inactive),-0.1% (inactive),77.4%,-32.3% (inactive),109%,-0.298 (inactive),-5.4e-05 (inactive),0.00603 (inactive),7.49% (inactive),6.91% (inactive)
NC(=O)c1c(-c2ccccc2)oc2ccc(O)cc12,380,-4.7% (inactive),11.1% (inactive),103%,-104% (inactive),92.8%,-0.532 (inactive),-1.2e-05 (inactive),0.00463 (inactive),-8.7% (inactive),-13.7% (inactive)
Nc1nc2ccccc2n1/N=C/c1ccc(Br)cc1,334,-2.9% (inactive),-2.4% (inactive),87.2%,12.6% (inactive),92.2%,-0.47 (inactive),-3.8e-05 (inactive),0.00585 (inactive),-55% (inactive),-127% (inactive)
CCOc1ccc(-n2cc(C(=O)Nc3cccc(C)n3)c3cc(OC)c(OC)cc3c2=O)cc1,395,5.1% (inactive),20.8% (inactive),82.4%,-8% (inactive),94%,-0.414 (inactive),-0.000102 (inactive),0.0107 (inactive),13.3% (inactive),25.9% (inactive)
CCc1ccc2nc(NC(=O)CSCc3c(C)noc3C)sc2c1,416,-2% (inactive),-12.1% (inactive),105%,-87.1% (inactive),112%,-0.463 (inactive),1.1e-05 (inactive),0.00795 (inactive),-52.6% (inactive),-109% (inactive)
CCCCn1c(SCC(=O)c2ccc3c(c2)OCCO3)nnc1-c1ccco1,528,-12.7% (inactive),-5.2% (inactive),108%,15.4% (inactive),110%,-0.483 (inactive),0.00011 (inactive),0.00599 (inactive),6.03% (inactive),12.4% (inactive)
CCc1cc2c(NCCC(=O)O)ncnc2s1,507,15.8% (inactive),4.4% (inactive),103%,13.4% (inactive),110%,-0.562 (inactive),1.3e-05 (inactive),0.00669 (inactive),12.3% (inactive),17.4% (inactive)
COc1ccccc1-c1cc(C(=O)NCCCn2ccnc2)no1,459,-15.2% (inactive),-15.7% (inactive),106%,49.5% (inactive),90%,-0.291 (inactive),-2.7e-05 (inactive),0.00777 (inactive),5.02% (inactive),36% (inactive)
Cc1noc(C)c1C(=O)OCC(=O)Nc1ccccc1C(=O)NC(C)c1ccccc1 (stereo not drawn),503,4.7% (inactive),-4% (inactive),94.3%,-72.6% (inactive),106%,-0.414 (inactive),-0.000106 (inactive),0.00545 (inactive),9.57% (inactive),7.74% (inactive)
COc1ccccc1OC(=O)c1ccc2nsnc2c1,623,-11.4% (inactive),25% (inactive),87.8%,-75.4% (inactive),103%,-0.585 (inactive),-5.9e-05 (inactive),0.00471 (inactive),9.79% (inactive),99.7% (active)
Cn1c(C(=O)NCC2CCCO2)cc2c(=O)[nH]c3ccccc3c21 (stereo not drawn),334,11.8% (inactive),-27.1% (inactive),114%,47.5% (inactive),76.8%,-0.355 (inactive),-5.9e-05 (inactive),0.00794 (inactive),-11.9% (inactive),-5.12% (inactive)
O=C(CSc1ncnc2sc3c(c12)CCCCC3)NCc1ccco1,354,-5.1% (inactive),-11.3% (inactive),93.9%,-196% (inactive),128%,-0.472 (inactive),-1.4e-05 (inactive),0.0063 (inactive),17.7% (inactive),35.5% (inactive)
O=C(NCc1cccnc1)c1ccccc1Br,397,-0.5% (inactive),4.6% (inactive),104%,-18.8% (inactive),112%,-0.521 (inactive),-1.1e-05 (inactive),0.00504 (inactive),15.2% (inactive),20.8% (inactive)
c1nc(NCC2CCCO2)c2[nH]cnc2n1 (stereo not drawn),349,-12.5% (inactive),12.3% (inactive),90.8%,-27.3% (inactive),118%,-0.483 (inactive),1.9e-05 (inactive),0.00434 (inactive),13.9% (inactive),16.7% (inactive)
Cc1cc(NC(=O)c2cnn3cccnc23)no1,467,0.3% (inactive),3.3% (inactive),104%,-33.8% (inactive),119%,-0.613 (inactive),-4.3e-05 (inactive),0.00996 (inactive),-57.6% (inactive),-124% (inactive)
O=C(Cn1ncc2ccccc21)N1CCN(c2cccc(C(F)(F)F)c2)CC1,659,-5.8% (inactive),1.3% (inactive),114%,-16.1% (inactive),122%,-0.378 (inactive),-2.5e-05 (inactive),0.00602 (inactive),12% (inactive),21.1% (inactive)
Cn1c(Cc2ccccc2)nnc1SCC(=O)NC1CCCCC1,327,-2.3% (inactive),-1% (inactive),94.8%,-136% (inactive),120%,-0.0696 (active),-3.5e-05 (inactive),0.0079 (inactive),16.3% (inactive),0.751% (inactive)
CCSc1ncc(C#N)c(=O)[nH]1,381,3.5% (inactive),-21.7% (inactive),89.7%,-53.9% (inactive),102%,-0.517 (inactive),-0.000177 (inactive),0.00385 (inactive),2.6% (inactive),6.42% (inactive)
COc1ccc(C(C)(C)C)cc1NC(=O)Nc1ccc2c(c1)OCO2,433,2.7% (inactive),7.4% (inactive),102%,-13.1% (inactive),96.8%,-0.577 (inactive),-8.3e-06 (inactive),0.0063 (inactive),-6.55% (inactive),-2.75% (inactive)
